Experimental data: ChEMBL document CHEMBL5331111, “Synthetic Biology Facilitates Semisynthetic Development of Type V Glycopeptide Antibiotics Targeting Vancomycin-Resistant Enterococcus” (J Med Chem, 2023)
Values after ≈ are worked out from the molar mass of the structure shown. Active and inactive are the calls of the source. The calls are words filed in the database; no cut-off is given here.

How the values were obtained:
[1] = test system: Mycobacteroides abscessus; test: Antimycobacterial activity against Mycobacterium abscessus ATCC 19977 assessed as inhibition of bacterial growth measured after 2 days by resazurin dye based analysis; format: functional; details: ATCC 19977, 48 h, time 2 day
Outline: (§1)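 Cultured in 7H9 with 0.2% glycerol, 10% OADC and 0.05% Tween-80. Inoculum diluted to ~5 × 10^5 CFU/mL and confirmed at 3–8 × 10^5 by plating on 7H10 agar. Growth read at 2 days, then 30 μg/mL resazurin added for one more day. Values averaged from at least two experiments.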

[2] = test system: Mycobacterium tuberculosis; test: Antimycobacterial activity against Mycobacterium tuberculosis H37Ra assessed as inhibition of bacterial growth measured after 7 days by resazurin dye based analysis; format: functional; details: 168 h, time 7 day
Outline: (§2)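 Strains grown in 7H9 broth with 0.2% glycerol, 10% OADC and 0.05% Tween-80. Inoculum was about 5 × 10^5 CFU/mL, checked by plating on 7H10/OADC agar to be 3–8 × 10^5. Read at 2 days for M. smegmatis and 7 days for M. tuberculosis H37Ra, M. bovis and M. avium. Resazurin 30 μg/mL was then added for one further day. Values are averages of at least two experiments.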

[3] = Antimycobacterial activity against Mycobacterium avium subsp. avium ATCC 25291 assessed as inhibition of bacterial growth measured after 7 days by resazurin dye based analysis; format: functional; details: ATCC 25291, 168 h, time 7 day; outline: as §2
[4] = test system: Mycolicibacterium smegmatis; test: Antimycobacterial activity against Mycobacterium smegmatis MC2 155 assessed as inhibition of bacterial growth measured after 2 days by resazurin dye based analysis; format: functional; details: MC2 155, 48 h, time 2 day; outline: as §2
[5] = test system: Mycolicibacterium fortuitum; test: Antimycobacterial activity against Mycobacterium fortuitum ATCC 6891 assessed as inhibition of bacterial growth measured after 2 days by resazurin dye based analysis; format: functional; details: ATCC 6891, 48 h, time 2 day; outline: as §1
Enterococcus faecium [6] = test: Antibacterial activity against Vancomycin-resistant Enterococcus faecium ATCC 700221 infected in cyclophosphamide induced neutropenic thigh infection CD-1 mouse model assessed as reduction in weight loss at 50 mg/kg, ip qid measured after 24 hrs post-infection; format: functional, organism-based
Outline: (§3)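 Female CD-1 mice, 6–10 weeks old, made neutropenic with i.p. cyclophosphamide (150 mg/kg day 4, 100 mg/kg day 1). About 1 × 10^6 CFU of E. faecium ATCC 700221, grown in BHI with vancomycin, were injected into each thigh. Dosing was i.p. at 1, 3, 5 and 20 h post-infection, in PEG400/DMSO/H₂O (45/5/50) vehicle, with vehicle controls. Mice were euthanized at 24 h.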

Enterococcus faecium [7] = test: Antibacterial activity against Vancomycin-resistant Enterococcus faecium ATCC 700221 infected in cyclophosphamide induced neutropenic thigh infection CD-1 mouse model assessed as increase in survival rate at 50 mg/kg, ip qid measured after 24 hrs post-infection; format: functional, organism-based; outline: as §3
Enterococcus faecium [8] = test: Antibacterial activity against Enterococcus faecium WCC 0587 assessed as inhibition of bacterial growth by Mueller-Hinton broth based assay; format: functional
Enterococcus faecium [9] = test: Antibacterial activity against Enterococcus faecium WCC 0516 assessed as inhibition of bacterial growth by Mueller-Hinton broth based assay; format: functional
Enterococcus faecium [10] = test: Antibacterial activity against Enterococcus faecium WCC 0558 assessed as inhibition of bacterial growth by Mueller-Hinton broth based assay; format: functional
Staphylococcus aureus = test: Antibacterial activity against Staphylococcus aureus ATCC 33591 assessed as reduction in bacterial growth by Mueller-Hinton broth based assay; format: functional
Outline: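 Broth MIC by standard procedure in Mueller-Hinton broth, for both B. subtilis 168 and S. aureus ATCC 33591.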

Enterococcus faecium [11] = test: Antibacterial activity against Enterococcus faecium WCC 0534 assessed as inhibition of bacterial growth by Mueller-Hinton broth based assay; format: functional
Enterococcus gallinarum = test: Antibacterial activity against vancomycin-resistant Enterococcus gallinarum ATCC 49573 assessed as inhibition of bacterial growth by Mueller-Hinton broth based assay; format: functional
Enterococcus faecium [12] = test: Antibacterial activity against Enterococcus faecium WCC 0491 assessed as inhibition of bacterial growth by Mueller-Hinton broth based assay; format: functional
Enterococcus faecium [13] = test: Antibacterial activity against vancomycin-resistant Enterococcus faecium ATCC 700221 assessed as inhibition of bacterial growth by Mueller-Hinton broth based assay; format: functional
Enterococcus faecium [14] = test: Antibacterial activity against Enterococcus faecium WCC 0537 assessed as inhibition of bacterial growth by Mueller-Hinton broth based assay; format: functional
Enterococcus faecium [15] = test: Antibacterial activity against Enterococcus faecium WCC 0492 assessed as inhibition of bacterial growth by Mueller-Hinton broth based assay; format: functional
Enterococcus faecium [16] = test: Antibacterial activity against Enterococcus faecium WCC 0553 assessed as inhibition of bacterial growth by Mueller-Hinton broth based assay; format: functional
Enterococcus faecium [17] = test: Antibacterial activity against Enterococcus faecium WCC 0499 assessed as inhibition of bacterial growth by Mueller-Hinton broth based assay; format: functional
Enterococcus faecalis = test: Antibacterial activity against vancomycin-resistant Enterococcus faecalis ATCC 51299 assessed as inhibition of bacterial growth by Mueller-Hinton broth based assay; format: functional
Enterococcus faecium [18] = test: Antibacterial activity against vancomycin-resistant Enterococcus faecium WCC 0541 assessed as inhibition of bacterial growth by Mueller-Hinton broth based assay; format: functional
Enterococcus faecium [19] = test: Antibacterial activity against wild type Enterococcus faecium ATCC 19434 assessed as inhibition of bacterial growth by Mueller-Hinton broth based assay; format: functional
Enterococcus faecium [20] = test: Antibacterial activity against Enterococcus faecium WCC 0524 assessed as inhibition of bacterial growth by Mueller-Hinton broth based assay; format: functional
Enterococcus faecium [21] = test: Antibacterial activity against Enterococcus faecium WCC 0506 assessed as inhibition of bacterial growth by Mueller-Hinton broth based assay; format: functional
Enterococcus faecium [22] = test: Antibacterial activity against Enterococcus faecium WCC 0545 assessed as inhibition of bacterial growth by Mueller-Hinton broth based assay; format: functional
Enterococcus faecium [23] = test: Antibacterial activity against Enterococcus faecium WCC 0502 assessed as inhibition of bacterial growth by Mueller-Hinton broth based assay; format: functional
Enterococcus faecium [24] = test: Antibacterial activity against Enterococcus faecium WCC 0528 assessed as inhibition of bacterial growth by Mueller-Hinton broth based assay; format: functional
Enterococcus faecium [25] = test: Antibacterial activity against Enterococcus faecium WCC 0500 assessed as inhibition of bacterial growth by Mueller-Hinton broth based assay; format: functional
Enterococcus faecium [26] = test: Antibacterial activity against Enterococcus faecium WCC 0495 assessed as inhibition of bacterial growth by Mueller-Hinton broth based assay; format: functional
Enterococcus faecium [27] = test: Antibacterial activity against Enterococcus faecium WCC 0586 assessed as inhibition of bacterial growth by Mueller-Hinton broth based assay; format: functional
Enterococcus faecium [28] = test: Antibacterial activity against Enterococcus faecium WCC 0533 assessed as inhibition of bacterial growth by Mueller-Hinton broth based assay; format: functional
Enterococcus faecium [29] = test: Antibacterial activity against Enterococcus faecium WCC 0498 assessed as inhibition of bacterial growth by Mueller-Hinton broth based assay; format: functional

CN1C(=O)[C@@H](c2cc(Cl)c(O)c(Cl)c2)NC(=O)[C@@H]2NC(=O)[C@@H](c3cc(Cl)c(O)c(Cl)c3)NC(=O)[C@H](NC(=O)C(=O)c3cc(Cl)c(O)c(Cl)c3)Cc3c[nH]c4cc(ccc34)-c3cc2cc(c3O)Oc2ccc(cc2)C[C@H]1C(=O)N[C@@H](C(=O)O)c1ccc(O)cc1 [ISOCOMPLESTATIN]
MIC [1]: > 128 µg/mL | MIC [2]: > 64 µg/mL | MIC [3]: > 64 µg/mL | MIC [4]: > 128 µg/mL | MIC [5]: > 128 µg/mL

CC(=O)NC[C@H]1CN(c2ccc(N3CCOCC3)c(F)c2)C(=O)O1
Activity (Enterococcus faecium [6]): Active | Activity (Enterococcus faecium [7]): Active

CN1C(=O)[C@@H]2NC(=O)[C@@H]3NC(=O)[C@@H](c4ccc(O)cc4)NC(=O)[C@H](NC(=O)C(N)c4ccc(O)cc4)Cc4c[nH]c5cc(ccc45)-c4cc3cc(c4O)Oc3ccc(cc3)C[C@H]1C(=O)N[C@@H](C(=O)O)c1ccc(O)c(c1)Oc1ccc2cc1 (some centres undefined)
MIC (Enterococcus faecium [8]): 8 µg/mL (≈ 7.14 µM) | MIC (Enterococcus faecium [9]): 8 µg/mL (≈ 7.14 µM) | MIC (Enterococcus faecium [10]): 8 µg/mL (≈ 7.14 µM) | MIC (Staphylococcus aureus): 8 µg/mL (≈ 7.14 µM) | MIC (Enterococcus faecium [11]): 4 µg/mL (≈ 3.57 µM) | MIC (Enterococcus gallinarum): 8 µg/mL (≈ 7.14 µM) | MIC (Enterococcus faecium [12]): 4 µg/mL (≈ 3.57 µM) | MIC (Enterococcus faecium [13]): 8 µg/mL (≈ 7.14 µM) | MIC (Enterococcus faecium [14]): 8 µg/mL (≈ 7.14 µM) | MIC (Enterococcus faecium [15]): 8 µg/mL (≈ 7.14 µM) | MIC (Enterococcus faecium [16]): 8 µg/mL (≈ 7.14 µM) | MIC (Enterococcus faecium [17]): 8 µg/mL (≈ 7.14 µM) | MIC (Enterococcus faecalis): 8 µg/mL (≈ 7.14 µM) | MIC (Enterococcus faecium [18]): 8 µg/mL (≈ 7.14 µM) | MIC (Enterococcus faecium [19]): 8 µg/mL (≈ 7.14 µM) | MIC (Enterococcus faecium [20]): 4 µg/mL (≈ 3.57 µM) | MIC (Enterococcus faecium [21]): 4 µg/mL (≈ 3.57 µM) | MIC (Enterococcus faecium [22]): 8 µg/mL (≈ 7.14 µM) | MIC [4]: 8 µg/mL (≈ 7.14 µM) | MIC (Enterococcus faecium [23]): 4 µg/mL (≈ 3.57 µM) | MIC (Enterococcus faecium [24]): 8 µg/mL (≈ 7.14 µM) | MIC [5]: 8 µg/mL (≈ 7.14 µM) | MIC (Enterococcus faecium [25]): 8 µg/mL (≈ 7.14 µM) | MIC (Enterococcus faecium [26]): 8 µg/mL (≈ 7.14 µM) | MIC (Enterococcus faecium [27]): 8 µg/mL (≈ 7.14 µM) | MIC (Enterococcus faecium [28]): 8 µg/mL (≈ 7.14 µM) | MIC (Enterococcus faecium [29]): 8 µg/mL (≈ 7.14 µM)
